Assay outcomes deposited in PubChem BioAssay by several laboratories.
This is a sample that favours compounds with a hit; in the whole collection about 1.6% have one here.
bovine MsrA act: bovine MsrA enzyme activators, primary screen, biochemical, absorbance, HTS. Methionine sulfoxide reductase A (Bos taurus). purified bovine MsrA, absorbance read-out. activation, % at 10.6 µM. 0.3% of 360,000 active; in the data active = activation above about 7.5%;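 note: 0% = vehicle and 100% = reference activator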
MT1-MMP act inh: blockers of MT1-MMP proenzyme processing, primary screen, HT1080 RFP-PRO-GFP cells, GFP/RFP fluorescence; Matrix metalloproteinase-14 (Homo sapiens), P50281; GFP/RFP ratio fluorescence, overnight; percent of plate control window, DMSO zero; GFP/RFP ratio change, % at 20 µM; 0.061% of 360,000 active;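 active = GFP/RFP ratio change of at least 30% with cell ATP level not reduced by more than half and red fluorescence within 50% of control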
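Read-out: GFP/RFP fluorescence ratio; Test system: RFP-PRO-GFP reporter HT1080 cells; Compound dosing: single-point 20 µM compound, 1% DMSO; Times: overnight compound exposure at 37 °C.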
MsrA inhibitor: bovine MsrA enzyme inhibitors, primary screen, biochemical, absorbance, HTS; Methionine sulfoxide reductase A (Bos taurus); purified bovine MsrA, absorbance read-out; inhibition, % at 15.5 µM; 0.75% of 360,000 active; AID 651718, 2012; in the data active = inhibition above about 4.5%;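 note: 0% = vehicle wells with enzyme and 100% = reference inhibitor wells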
p-CIP stab down: p/CIP-EGFP fusion destabilizers, primary screen, fluorescence, F442A cells. 0.01% of 290,000 active. Q05BA5. 16 h. decrease of EGFP signal, % at 10 µM;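 active = EGFP signal decrease of at least 30% at 10 µM or well 3 SD below plate mean, unless failing retest; inactive = the rest, including hits failing retest or dose response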
Target sequence (Q05BA5 1-1403): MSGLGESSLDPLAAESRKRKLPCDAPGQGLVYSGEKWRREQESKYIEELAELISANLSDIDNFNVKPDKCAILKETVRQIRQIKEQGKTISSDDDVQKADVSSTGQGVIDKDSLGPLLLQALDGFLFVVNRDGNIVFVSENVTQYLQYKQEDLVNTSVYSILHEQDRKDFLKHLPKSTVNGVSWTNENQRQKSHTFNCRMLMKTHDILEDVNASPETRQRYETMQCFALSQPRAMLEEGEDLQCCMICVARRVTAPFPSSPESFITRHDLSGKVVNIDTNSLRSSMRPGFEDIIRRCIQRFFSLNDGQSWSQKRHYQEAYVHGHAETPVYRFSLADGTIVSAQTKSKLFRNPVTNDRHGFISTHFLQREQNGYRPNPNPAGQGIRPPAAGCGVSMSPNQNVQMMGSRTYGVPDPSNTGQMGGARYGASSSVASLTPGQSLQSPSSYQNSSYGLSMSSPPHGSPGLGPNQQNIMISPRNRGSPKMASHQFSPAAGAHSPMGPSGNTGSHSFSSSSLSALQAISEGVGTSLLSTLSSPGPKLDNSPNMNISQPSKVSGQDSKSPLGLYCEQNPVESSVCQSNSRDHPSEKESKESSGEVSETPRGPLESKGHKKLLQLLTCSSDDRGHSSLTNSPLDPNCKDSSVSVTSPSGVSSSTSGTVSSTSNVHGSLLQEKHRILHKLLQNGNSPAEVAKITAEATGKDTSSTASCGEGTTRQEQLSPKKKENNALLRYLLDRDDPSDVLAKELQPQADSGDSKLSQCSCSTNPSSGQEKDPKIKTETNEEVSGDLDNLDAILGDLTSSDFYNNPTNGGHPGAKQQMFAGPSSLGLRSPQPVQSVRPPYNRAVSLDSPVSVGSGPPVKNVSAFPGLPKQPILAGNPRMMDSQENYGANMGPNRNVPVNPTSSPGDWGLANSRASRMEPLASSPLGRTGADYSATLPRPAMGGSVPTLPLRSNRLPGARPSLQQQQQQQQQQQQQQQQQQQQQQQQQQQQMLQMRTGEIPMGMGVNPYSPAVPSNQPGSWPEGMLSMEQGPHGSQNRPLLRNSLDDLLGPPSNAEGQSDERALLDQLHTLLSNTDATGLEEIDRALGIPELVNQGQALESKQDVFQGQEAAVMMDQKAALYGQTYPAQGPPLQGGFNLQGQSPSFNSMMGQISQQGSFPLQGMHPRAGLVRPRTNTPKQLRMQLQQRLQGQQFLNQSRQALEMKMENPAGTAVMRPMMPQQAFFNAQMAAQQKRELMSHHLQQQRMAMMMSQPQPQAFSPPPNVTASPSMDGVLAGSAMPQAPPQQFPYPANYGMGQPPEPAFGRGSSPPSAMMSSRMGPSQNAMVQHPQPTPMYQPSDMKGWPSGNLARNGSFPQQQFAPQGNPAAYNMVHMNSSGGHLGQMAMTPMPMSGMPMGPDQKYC
SKN-1 inh: suppressors of acrylamide-induced Pgst-4::GFP reporter in worms, primary screen, SKN-1 inhibitor project, whole organism, uHTS, GFP/RFP fluorescence ratio, strain VP596. 0.49% of 360,000 active. inhibition, % at 21.8 µM. C. elegans VP596 Pgst-4::GFP/RFP ratio, 24 h;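 active = interference check ratio from 0.5 to 1.5 plus GFP to RFP signal ratio inhibition reaching or exceeding a fixed threshold, cut at about 30% in these data, passing the limit was not always enough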
Active calls of the source: *; . = no result shown.

SMILES | bovine MsrA act | MT1-MMP act inh | MsrA inhibitor | p-CIP stab down | SKN-1 inh
Cn1nnnc1SCC(=O)N1CCN(c2cccc(Cl)c2)CC1 | -2 | 0 | 1 | 13 | 39*
O=C1/C(=C/c2cccnc2)N=C2CCCCCN12 | -4 | 2 | 4.6* | 4 | 3
Clc1ccc(Nc2ccc(-n3ccnc3)nn2)cc1Cl | 1 | -5 | 0 | 7 | 37*
Cc1cc(NC(=O)Cc2ccsc2)ccc1Br | -1 | 0 | 0 | 5 | 63*
Cc1ccc(C(=O)N2CCC[C@@H]2C(=O)N2CCC[C@H]2C(=O)NCc2ccccc2)cc1 | . | . | 0 | . | .
CCOCC(=O)Nc1cccc(NC(C)=O)c1 | -5 | 1 | -1 | -12 | 19
COC(=O)c1ccc2nc(-c3ccc(C)cc3)c(Cc3ccccc3)n2c1 | . | . | 0 | . | .
O=[N+]([O-])c1ccc(N2CCc3ccccc3C2)cc1 | -2 | 2 | 1 | -11 | 44*
COc1cc(C2c3cc4c(cc3OC(Nc3ccc(C(=O)O)cc3)C2C)OCO4)cc(OC)c1OC (stereo not drawn) | -2 | 17 | 1 | . | -5
N#C/C(=N\Nc1ccc(Cl)cc1)C(N)=S | -7 | 8 | 0 | -4 | 39*
O=C1CCCC2=C1[C@@]1(O[C@H]3C=CC=CN23)C(=O)N(c2ccccc2)c2ccccc21 | . | . | 0 | . | .
COc1ccc2oc(=O)c(/C(N)=N/NC(=O)c3ccncc3)cc2c1 | -3 | -3 | -1 | -3 | 38*
O=C(Cc1cccc2ccccc12)Nc1ccc(-c2cc3ccccc3oc2=O)cc1 | -2 | 3 | 5.3* | -11 | 13
Cc1onc(-c2ccccc2)c1C(=O)Nc1nc2c(s1)C(=O)CC(C)(C)C2 | -3 | 4 | 2 | 8 | 40*
c1ccc(CSc2ncnc3sccc23)cc1 | -1 | -6 | 0 | 12 | 43*
CCN1C(=O)N(S(=O)(=O)C(F)(F)F)[C@@H](c2ccccc2)C(C(=O)OC)=C1C | -7 | -3 | 0 | -6 | -13
COC(=O)c1c(NC(=O)c2cccs2)sc2c1CCC(C)C2 (stereo not drawn) | 8.3* | -2 | 0 | 2 | -2
COc1cccc(CN(C)C(=O)[C@H]2O[C@@H](n3cnc4c(=O)[nH]c(N)nc43)[C@H](O)[C@@H]2O)c1 | . | . | -1 | . | .
CCOC(=O)C1(C(=O)OCC)N=C(c2ccccc2)C=C1c1ccccc1 | . | . | -1 | . | .
CN(C)CCNc1c(N)c(=O)oc2ccccc12 | -4 | 3 | -1 | 8 | 6
O=C(Nc1ccc(N2CCCCC2)cc1)c1ccc2ccccc2n1 | -5 | 7 | 0 | 14 | 69*
O=c1cc(-c2ccc(F)cc2)oc2ccccc12 | -4 | 0 | 0 | . | 53*
CCCC(=O)OC[C@H]1CN(C2CCCC2)S(=O)(=O)c2c(Oc3ccc(F)cc3)cccc2O1 | . | . | 0 | . | .
O=C(Nc1ccc(-c2cn3ccsc3n2)cc1)C1COc2ccccc2O1 (stereo not drawn) | -1 | 0 | -1 | -8 | 36*
COc1cccc(C(C)(O)c2nc(-c3cccc(C(F)(F)F)c3)cs2)c1 (stereo not drawn) | -5 | 0 | 1 | . | 0
SMILES | bovine MsrA act | MT1-MMP act inh | MsrA inhibitor | p-CIP stab down | SKN-1 inh
CN1CCC(N(C)CC(=O)Nc2ccccc2N2CCOCC2)CC1 | -4 | -1 | 0 | -9 | 40*
COC(=O)C1=C(C)N(Cc2ccccc2C(F)(F)F)C(=NCc2ccc(OC)cc2)NC1c1ccc(F)cc1 (stereo not drawn) | . | . | -2 | . | .
COc1ccc(CC(=O)Nc2ccc(-c3nc4cc(C)ccc4o3)c(O)c2)cc1OC | -4 | 1 | 2 | -14 | 35*
CC(C)(C)c1cc(NCc2ccccn2)n2ncc(-c3ccc(Cl)cc3)c2n1 | 0 | 5 | 0 | -3 | 5
Nc1[nH]c(C(=O)c2ccccc2)c(-c2ccccn2)c1C(=O)c1c[nH]c2ccccc12 | . | . | 3 | . | .
CC(C)[C@H](NS(=O)(=O)c1ccc(F)cc1F)C(=O)N1CCC[C@H]1C(=O)NCCc1ccccc1Cl | . | . | 0 | . | .
COC(=O)C1=C(C)N(Cc2ccccc2C(F)(F)F)C(=NCc2ccc(C(F)(F)F)cc2)NC1c1ccc(C(F)(F)F)cc1 (stereo not drawn) | . | . | -1 | . | .
CCCCCNC(=O)c1ccccc1SC | -9 | -3 | 0 | -6 | 35*
COc1ccc2cc(-c3ccccc3)c(=O)oc2c1 | -4 | -2 | 2 | -1 | 18
COC(=O)[C@]12C[C@H](CC(=O)NCc3ccc(OC)c(OC)c3)C(=O)N(Cc3ccccc3)C1=C[C@H](C(C)(C)C)O[C@@H]2C | . | . | 0 | . | .
O=C(Nc1ccc2c(c1)OCO2)c1cncc(Br)c1 | -2 | 0 | 0 | -13 | 1
COC(=O)c1ccc(/C=N/Nc2nc3ccccc3[nH]2)cc1 | -3 | 10 | 2 | 0 | 0
Cc1ccc(NC(=S)NNC(=O)C2CC2c2ccc(C)cc2)cc1 (stereo not drawn) | -11 | -1 | -1 | -5 | 40*
COc1ccc(C2Nc3ccccc3C(=O)N2Cc2ccco2)cc1COc1ccc(F)cc1 (stereo not drawn) | 6 | -13 | 2 | 0 | 43*
Clc1ccc(OCCCc2nc(-c3ccncc3)no2)c(Cl)c1 | -4 | 5 | 0 | -10 | 43*
O=C(O)CCC(=O)Nc1ccc(-c2nc3ccc(C(=O)c4ccccc4)cc3[nH]2)cc1 | -4 | 6 | 4.6* | 4 | 24
Cc1c(N2C(=O)/C(=C\c3ccc(N(C)C)cc3)N(C)C2=S)c(=O)n(-c2ccccc2)n1C | -5 | -68 | 0 | -118 | 64*
CC(=O)c1ccc(-n2nncc2-c2ccc([N+](=O)[O-])cc2)cc1 | -9 | -2 | 0 | -2 | 59*
CCN(CC)C(=S)Sc1c(-c2ccccc2)c2cc(Cl)ccc2[nH]c1=O | 1 | -1 | 0 | 1 | 35*
COc1cc2sc3ccc(C#Cc4ccc(N)cc4)cc3c(=O)c2cc1OC | -3 | 7 | 3 | . | 40*
S=c1[nH]c2ccccc2n2c(=S)[nH]nc12 | 6 | 5 | 4 | -8 | -3
Nc1nnc(SCC(=O)N2CCN(c3cccc(Cl)c3)CC2)n1-c1ccccc1 | -3 | 7 | 0 | . | 38*
Clc1ccc(SCc2cc(-c3ccccc3)on2)cc1 | -13 | 2 | 0 | 2 | 49*
Clc1ccc(OCc2noc(-c3ccsc3)n2)c(Cl)c1 | -3 | -2 | -1 | -11 | 74*
